Measurements as given in article PMC6863163 (Journal of neuro-oncology, 2019).
Several values for one entry are separate records, joined by “and”; a condition that tells them apart may be missing. Equal entries are not always repeated. Where two headings read alike, the source gives them in different places.

How the values were obtained:
[1] = test system: recurrent Rb-positive GBM; settings: 22 patients, 125 mg/day, 21-days-on, 7-days-off; cited from earlier work
[2] = test system: GBM cell proliferation; settings: 7 days before surgery, 4 matched samples; ref Taylor et al. 34; cited from earlier work
[3] = assay type: in vivo, human
How it was run: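 Patients took oral ribociclib, 600 mg/day, for 8–21 days, with the last dose 4–8 h before surgery. Baseline blood was drawn before treatment and again within 1 h before surgery, then split into plasma and buffy coat. CSF was collected during surgery when feasible. Tumor core and infiltrating regions were located by stealth MRI and frozen. Total drug was measured by validated LC–MS/MS. Unbound drug equals fraction unbound × total.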

[4] = assay type: in vitro ADME, human
How it was run: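 Plasma and tumor homogenate came from patients dosed at ribociclib 600 mg/day for 8–21 days. Samples were collected 4–8 h after the last pre-surgical dose. Fraction unbound was determined by equilibrium dialysis across a 5-kDa cutoff regenerated cellulose membrane.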

[5] = Safety monitoring, adverse events graded by NCI CTCAE version 4.0; assay type: in vivo, human; settings: for Cough / Creatinine increased / Edema, limbs / Gait disturbance / Generalized muscle weakness / Hyperglycemia / Musculoskeletal and connective tissue disorder—other: muscle pain / Nausea / Peripheral sensory neuropathy / Psychosis / Insomnia: count, prior to surgery and during treatment phase
How it was run: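 Participants with recurrent GBM took oral ribociclib, 600 mg once daily, for 8–21 days before resection. Rb-positive cases then continued on 21 days on and 7 days off per 28-day cycle. Throughout treatment, staff monitored complete blood counts, blood chemistry, 12-lead ECG, vital signs, Karnofsky status and physical exam. Adverse events were graded by NCI CTCAE v4.0 and assessed for expectedness and drug attribution.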

[6] = test system: recurrent GBM; test: Disease progression; assay type: in vivo, human; settings: for PFS from start of Ribociclib: 600 mg/day, 21-days-on, 7-days-off after surgery; for OS from second surgery: other regimens off-study after progression
How it was run: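 Patients with Rb-positive recurrent tumors continued oral ribociclib, 600 mg/day, 21 days on and 7 days off per 28-day cycle, until progression or unacceptable toxicity. Follow-up MRI, including perfusion and diffusion-weighted images, was done after every two cycles. Progression was judged by the Response Assessment in Neuro-Oncology (RANO) criteria.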

[7] = test system: RbS807/811; test: Immunohistochemistry for phospho-Rb in paired tumor specimens; assay type: in vivo, human
[8] = test system: Rb phosphorylation; settings: cultured cells, in vitro; cited from earlier work
[9] = test system: cell growth; settings: suppression of cell growth in vitro; no reference given; cited from earlier work
[10] = cited from earlier work
[11] = test system: Rb phosphorylation; settings: 900 mg/day for 5 days before surgery, 12 patients; ref Tien et al. 37; cited from earlier work
[12] = test system: cell proliferation; settings: 900 mg/day for 5 days before surgery, 12 patients; ref Tien et al. 37; cited from earlier work
[13] = test system: recurrent GBM; settings: three of 17 patients with recurrent GBM; 150 mg or 200 mg twice daily; cited from earlier work
[14] = enhancing tumor, subject RIBO-001, mean of specimens
[15] = enhancing tumor, subject RIBO-003, mean of specimens
[16] = mean across all specimens, 600 mg QD 8–21 days
[17] = mean ± SD, all tumor specimens of three subjects
[18] = mean ± SD, assuming tumor tissue density of 1.04 g/mL
[19] = non-enhancing tumor, subject RIBO-001, mean of specimens
[20] = tumor core, subject RIBO-002, mean of specimens
[21] = tumor core, subject RIBO-003, mean of specimens

For `CC(=O)c1c(C)c2cnc(Nc3ccc(N4CCNCC4)cn3)nc2n(C2CCCC2)c1=O` [palbociclib], the “Median PFS” value [1] is listed as 5.1 weeks, the OS [1] is listed as 15.4 weeks and the “Change in GBM cell proliferation by Ki-67 IHC” value [2] is listed as “did not produce significant changes”. The “Tumor drug concentrations vs pharmacologically active level” value [2] was “exceeded those felt to be pharmacologically active”.

For `CN(C)C(=O)c1cc2cnc(Nc3ccc(N4CCNCC4)cn3)nc2n1C1CCCC1` [ribociclib], the “Mean unbound ribociclib concentration in CSF” value ([3]; 600 mg QD 8–21 days, one CSF sample) was 0.632 µM and 0.63 µM, the “Ribociclib CSF concentration relative to the IC50 for inhibition of CDK4/6” value ([3]; CSF) was “> fivefold” and the “Total ribociclib (CSF ribociclib concentration)” value ([3]; CSF collected during surgery, subject RIBO-003, 600 mg QD, 14 days) was 0.63 µM. For the same compound, the “Total drug tumor (mean concentration)” value [3, 14] was 17.97 nmol/g, the “Unbound drug tumor (mean concentration)” value [3, 14] was 0.79 nmol/g and the “Total drug tumor (mean concentration)” value ([3]; enhancing tumor, subject RIBO-002, mean of specimens) was 24.73 nmol/g. The “Total drug tumor (mean concentration)” value [3, 15] was 29.99 nmol/g, the “Unbound drug tumor (mean concentration)” value [3, 15] was 1.29 nmol/g and the Kp ([3]; human, CSF / unbound plasma, oral, 600 mg/day, CSF/unbound plasma concentration ratio, one patient, 0.63/0.49) was 1.29. For the same compound, the “Mean unbound ribociclib concentration in MRI-enhancing tumor” value [3, 16] was 1.242 nmol/g, the “Mean unbound ribociclib concentration in MRI-non-enhancing tumor” value [3, 16] was 0.484 nmol/g and 0.48 nmol/g and the “Mean unbound ribociclib concentration in tumor core” value [3, 16] was 1.526 nmol/g. The “Mean concentration of unbound ribociclib in MRI-enhancing tumor or core” value ([3]; mean across all subjects, reported herein, 600 mg/day) was 1.33 nmol/g, the “Mean unbound ribociclib concentration in plasma” value ([3]; mean across participants, 600 mg QD 8–21 days) was 0.337 µM and the “Tumor tissue concentration of total ribociclib” value [3, 17] was 23.42 ± 10.79 nmol/g. For the same compound, the “Tumor tissue concentration of unbound ribociclib” value [3, 17] was 1.24 ± 0.64 nmol/g, the “Tumor tissue concentration of total ribociclib” value [3, 18] was 24.36 ± 11.22 µM and the “Unbound ribociclib intra-tumor drug concentration” value [3, 18] was 1.29 ± 0.67 µM. The “Unbound concentration in non-enhancing tumor relative to the IC50 for inhibition of CDK4/6” value ([3]; non-enhancing tumor) was “> fivefold”, the “Total drug tumor (mean concentration)” value [3, 19] was 8.86 nmol/g and the “Unbound drug tumor (mean concentration)” value [3, 19] was 0.48 nmol/g. It also gave a Total ribociclib ([3]; plasma, day of surgery, subject RIBO-001, 600 mg QD, 8 days before surgery) of 3.65 µM, a Total ribociclib ([3]; plasma, day of surgery, subject RIBO-002, 600 mg QD, 12 days before surgery) of 1.26 µM and a Total ribociclib ([3]; plasma, day of surgery, subject RIBO-003, 600 mg QD, 14 days before surgery) of 5.44 µM. The Total ribociclib ([3]; tumor core specimen, subject RIBO-001, 600 mg QD, 8 days, 4–8 h after last dose) was 16.30 nmol/g, the “Total drug tumor (mean concentration)” value ([3]; tumor core, subject RIBO-001) was 16.30 nmol/g and the “Unbound drug tumor (mean concentration)” value ([3]; tumor core, subject RIBO-001) was 0.82 nmol/g. The “Total drug tumor (mean concentration)” value [3, 20] was 33.03 nmol/g, the “Unbound drug tumor (mean concentration)” value [3, 20] was 2.11 nmol/g and the “Total drug tumor (mean concentration)” value [3, 21] was 21.65 nmol/g. For the same compound, the “Unbound drug tumor (mean concentration)” value [3, 21] was 1.30 nmol/g, the Fraction unbound ([4]; enhancing tumor specimens, subject RIBO-001) was 3.9% and the Fraction unbound ([4]; enhancing tumor specimens, subject RIBO-002) was 6.4% and 5.8% and 5.4%. For the same compound, the Fraction unbound ([4]; enhancing tumor specimens, subject RIBO-003) was 4.1% and 4.3%, the Fraction unbound ([4]; human, plasma, Fraction unbound, subject RIBO-001) was 0.102 and the Fraction unbound ([4]; human, plasma, Fraction unbound, subject RIBO-002) was 0.119. It also gave a Fraction unbound ([4]; human, plasma, Fraction unbound, subject RIBO-003) of 0.09, a Fraction unbound ([4]; non-enhancing tumor specimens, subject RIBO-001) of 4.2% and a Fraction unbound ([4]; tumor core specimens, subject RIBO-003) of 6.3%. The “Grade of all observed adverse events” value ([5]; CTCAE v4.0, three participants, 600 mg/day) was at most 2 grade, the Cough ([5]; Grade 1) was 1 and the Creatinine increased ([5]; Grade 1) was 0. For the same compound, the “Edema, limbs” value ([5]; Grade 1) was 1, the Gait disturbance ([5]; Grade 1) was 0 and the Generalized muscle weakness ([5]; Grade 1) was 0. For the same compound, the Hyperglycemia ([5]; Grade 1) was 0, the “Musculoskeletal and connective tissue disorder—other: muscle pain” value ([5]; Grade 1) was 1 and the Nausea ([5]; Grade 1) was 1. The Peripheral sensory neuropathy ([5]; Grade 1) was 1, the Psychosis ([5]; Grade 1) was 1 and the Creatinine increased ([5]; Grade 2) was 1. For the same compound, the “Edema, limbs” value ([5]; Grade 2) was 0, the Gait disturbance ([5]; Grade 2) was 1 and the Generalized muscle weakness ([5]; Grade 2) was 1. For the same compound, the Hyperglycemia ([5]; Grade 2) was 1, the Insomnia ([5]; Grade 2) was 1 and the “Musculoskeletal and connective tissue disorder—other: muscle pain” value ([5]; Grade 2) was 0. For the same compound, the Nausea ([5]; Grade 2) was 0, the Peripheral sensory neuropathy ([5]; Grade 2) was 0 and the Cough ([5]; Total) was 1. The Creatinine increased ([5]; Total) was 1, the “Edema, limbs” value ([5]; Total) was 1 and the Gait disturbance ([5]; Total) was 1. For the same compound, the Generalized muscle weakness ([5]; Total) was 1, the Hyperglycemia ([5]; Total) was 1 and the Insomnia ([5]; Total) was 1. For the same compound, the “Musculoskeletal and connective tissue disorder—other: muscle pain” value ([5]; Total) was 1, the Nausea ([5]; Total) was 1 and the Peripheral sensory neuropathy ([5]; Total) was 1. For the same compound, the Psychosis ([5]; Total) was 1, the Serious adverse events ([5]; three participants, 600 mg/day) was “No participants experienced serious adverse events” and the “Withdrawal from the study due to adverse events” value ([5]; three participants, 600 mg/day) was “No participants withdrew”. For the same compound, the Disease progression ([6]; all three participants, ribociclib monotherapy) was “all experienced early disease progression”, the “PFS from start of Ribociclib” value ([6]; participant 001) was 2 months and the “OS from second surgery” value ([6]; participant 001) was 10 months. The “PFS from start of Ribociclib” value ([6]; participant 002) was 5 months, the “OS from second surgery” value ([6]; participant 002) was 19 months and the “PFS from start of Ribociclib” value ([6]; participant 003) was 2 months. For the same compound, the “OS from second surgery” value ([6]; participant 003) was 12 months, the “Inhibition of tumor tissue CDK4/6 activity (phospho-Rb IHC) or cell proliferation (Ki-67 IHC)” value ([7]; 600 mg/day monotherapy, archived vs post-ribociclib tumor tissue) was “did not consistently inhibit” and the “Proportion of phospho-Rb-positive tumor cells and phospho-Rb histoscores, ribociclib-treated vs. baseline tumors” value ([7]; 8–21 days of ribociclib 600 mg/day, three subjects, Fig. S1A) was “Two of the three subjects showed a decrease”. The “Ribociclib (total drug) sufficient to suppress Rb phosphorylation” value [8] was 200 nM, the GI50 [9] was 276 nM and the “Mean unbound ribociclib fraction in plasma” value ([10]; CV = 17.6%) was 12.7%. For the same compound, the “Mean unbound ribociclib fraction in tumor tissues” value ([10]; CV = 23%) was 4.6%, the “Change in Rb phosphorylation, archived vs post-ribociclib tumor” value [11] was “significant decrease” and the “Change in cell proliferation, archived vs post-ribociclib tumor” value [12] was “significant decrease”.

In the case of `CCN1CCN(Cc2ccc(Nc3ncc(F)c(-c4cc(F)c5nc(C)n(C(C)C)c5c4)n3)nc2)CC1` [abemaciclib], the “Best response: duration of stable disease” value [13] is given as at least 24 weeks.
